# Where “and” joins values, the source holds several entries; their conditions need not be identical. Identical values can stand only once. Like-named read-outs stand apart in the source and are kept apart here.
# How the values were obtained:
# Assay type in all cases: in vivo, human (Japanese patients)
# [1] = system: Japanese patients with type 1 diabetes mellitus; assay: Safety: serum ketone levels; conditions: for Blood ketone body in patient with AE blood ketone body increased: person; for Mean (SD) change in total serum ketones: baseline until end of treatment
# In short: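 Total serum ketones, acetoacetic acid and 3-hydroxybutyric acid were measured at screening, predose on treatment days 1 (baseline), 2, 3, 14 and 15, and in the post-treatment period. Ketone increases were reported as adverse events.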
# [2] = system: Japanese patients with type 1 diabetes mellitus; assay: Concomitant insulin daily dose; conditions: day 14
# In short: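 Japanese type 1 diabetes patients on insulin; randomized, double-blind, placebo-controlled. Insulin was adjusted by usual clinical practice on physician instruction, with a cut considered if self-monitored glucose fell below 80 mg/dL. Basal, bolus and total daily units recorded; change from baseline to day 14.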
# [3] = Pharmacokinetics of ipragliflozin; conditions: human, plasma, oral, AUC24h, day 14, mean ± SD
# In short: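 Patients were hospitalized days −2 to 3 and days 13 to 15. […] The analysis set was patients dosed with at least one drug-concentration sample.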
# [4] = system: Japanese patients with type 1 diabetes mellitus; assay: Safety: treatment-emergent adverse events incl. hypoglycaemia
# In short: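 Self-monitored blood glucose was checked four times daily, before each meal and at bedtime. A value ≤70 mg/dL (≤3.89 mmol/L) was recorded as a hypoglycaemia adverse event. Adverse events were coded by MedDRA version 18.0 in all dosed patients.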
# [5] = system: Japanese patients with type 1 diabetes mellitus; conditions: Day 15; for Glycoalbumin, AMD (95% CI): adjusted mean difference to placebo; for Body weight, mean change from baseline / Glycoalbumin, mean change from baseline: mean ± SD
# In short: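 Glycoalbumin and body weight were taken as change from baseline to day 15. Differences from placebo came from an analysis of covariance with baseline as covariate, with 95% CI. Analysed in patients with day-14 pharmacodynamic data.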
smiles,measurement,setting,value
OC[C@H]1O[C@@H](c2ccc(F)c(Cc3cc4ccccc4s3)c2)[C@H](O)[C@@H](O)[C@@H]1O [ipragliflozin],Blood ketone body in patient with AE blood ketone body increased,"[1]; 25 mg group, day 15, 24 hours postdose",991 µmol/L
same,Mean (SD) change in total serum ketones,[1]; 25 mg/day,173.38 (267.48) μmol/L
same,Blood ketone body in patient with AE blood ketone body increased,"[1]; 50 mg group, day 15, 24 hours postdose",968 µmol/L
same,Mean (SD) change in total serum ketones,[1]; 50 mg/day,357.07 (294.41) μmol/L
same,Blood ketone body in patient with AE blood ketone body increased,"[1]; 100 mg group, day 2, predose",1200 µmol/L
same,Blood ketone body in patient with AE blood ketone body increased,"[1]; 100 mg group, day 15, 24 hours postdose",1770 µmol/L
same,Mean (SD) change in total serum ketones,[1]; 100 mg/day,233.18 (387.35) μmol/L
same,"Total daily insulin dose, % change from baseline (SD)",[2]; 25 mg/day,−14.77 ± 14.04%
same,"Total daily insulin dose, % change from baseline (SD)",[2]; 50 mg/day,−18.40 ± 12.49%
same,"Total daily insulin dose, % change from baseline (SD)",[2]; 100 mg/day,−19.25 ± 16.77%
same,AUC(0-t),"[3]; 25 mg/day, 25 mg/day",2510 ± 495 ng·h/mL
same,AUC(0-t),"[3]; 50 mg/day, 50 mg/day",5790 ± 1130 ng·h/mL
same,"Hypoglycaemia, Asymptomatic",[4]; 25 mg/day (n = 10),10 (100.0) patients (%)
same,"Hypoglycaemia, Asymptomatic, number of events",[4]; 25 mg/day (n = 10),44 events
same,"Hypoglycaemia, Documented symptomatic",[4]; 25 mg/day (n = 10),8 (80.0) patients (%)
same,"Hypoglycaemia, Documented symptomatic, number of events",[4]; 25 mg/day (n = 10),58 events
same,"Hypoglycaemia, Drug‐related",[4]; 25 mg/day (n = 10),10 (100.0) patients (%)
same,"Hypoglycaemia, Drug‐related, number of events",[4]; 25 mg/day (n = 10),83 events
same,"Hypoglycaemia, Major",[4]; 25 mg/day (n = 10),0 patients (%)
same,"Hypoglycaemia, Mild, number of events",[4]; 25 mg/day (n = 10),102 events
same,"Hypoglycaemia, Moderate",[4]; 25 mg/day (n = 10),1 (10.0) patients (%)
same,"Hypoglycaemia, Moderate, number of events",[4]; 25 mg/day (n = 10),1 events
same,"Hypoglycaemia, Probable symptomatic",[4]; 25 mg/day (n = 10),0 patients (%)
same,"Hypoglycaemia, Relative",[4]; 25 mg/day (n = 10),1 (10.0) patients (%)
same,"Hypoglycaemia, Relative, number of events",[4]; 25 mg/day (n = 10),1 events
same,"Hypoglycaemia, Serious",[4]; 25 mg/day (n = 10),0 patients (%)
same,"Hypoglycaemia, Severe",[4]; 25 mg/day (n = 10),0 patients (%)
same,TEAE Beta 2 microglobulin increased,[4]; 25 mg/day (n = 10),1 (10.0) patients (%)
same,TEAE Blood bilirubin increased,[4]; 25 mg/day (n = 10),1 (10.0) patients (%)
same,TEAE Blood ketone body increased,[4]; 25 mg/day (n = 10),1 (10.0) patients (%)
same,TEAE Constipation,[4]; 25 mg/day (n = 10),0 patients (%)
same,TEAE Decreased appetite,[4]; 25 mg/day (n = 10),0 patients (%)
same,TEAE Gastroenteritis,[4]; 25 mg/day (n = 10),1 (10.0) patients (%)
same,TEAE Headache,[4]; 25 mg/day (n = 10),0 patients (%)
same,TEAE Hemorrhoidal hemorrhage,[4]; 25 mg/day (n = 10),0 patients (%)
same,TEAE Hyperglycaemia,[4]; 25 mg/day (n = 10),0 patients (%)
same,TEAE Hypoglycaemia,[4]; 25 mg/day (n = 10),10 (100.0) patients (%)
same,"TEAE Hypoglycaemia, number of events",[4]; 25 mg/day (n = 10),103 events
same,TEAE Nasopharyngitis,[4]; 25 mg/day (n = 10),1 (10.0) patients (%)
same,TEAE Overall,[4]; 25 mg/day (n = 10),10 (100.0) patients (%)
same,TEAE Papule,[4]; 25 mg/day (n = 10),0 patients (%)
same,TEAE Pollakiuria,[4]; 25 mg/day (n = 10),0 patients (%)
same,TEAE Pyrexia,[4]; 25 mg/day (n = 10),0 patients (%)
same,TEAE Upper respiratory tract infection,[4]; 25 mg/day (n = 10),0 patients (%)
same,TEAE Urine ketone body present,[4]; 25 mg/day (n = 10),0 patients (%)
same,TEAE Vomiting,[4]; 25 mg/day (n = 10),0 patients (%)
same,"Hypoglycaemia, Asymptomatic",[4]; 50 mg/day (n = 12),9 (75.0) patients (%)
same,"Hypoglycaemia, Asymptomatic, number of events",[4]; 50 mg/day (n = 12),34 events
same,"Hypoglycaemia, Documented symptomatic",[4]; 50 mg/day (n = 12),11 (91.7) patients (%)
same,"Hypoglycaemia, Documented symptomatic, number of events",[4]; 50 mg/day (n = 12),96 events
same,"Hypoglycaemia, Drug‐related",[4]; 50 mg/day (n = 12),12 (100.0) patients (%)
same,"Hypoglycaemia, Drug‐related, number of events",[4]; 50 mg/day (n = 12),122 events
same,"Hypoglycaemia, Major",[4]; 50 mg/day (n = 12),0 patients (%)
same,"Hypoglycaemia, Mild, number of events",[4]; 50 mg/day (n = 12),141 events
same,"Hypoglycaemia, Moderate",[4]; 50 mg/day (n = 12),1 (8.3) patients (%)
same,"Hypoglycaemia, Moderate, number of events",[4]; 50 mg/day (n = 12),3 events
same,"Hypoglycaemia, Probable symptomatic",[4]; 50 mg/day (n = 12),3 (25.0) patients (%)
same,"Hypoglycaemia, Probable symptomatic, number of events",[4]; 50 mg/day (n = 12),3 events
same,"Hypoglycaemia, Relative",[4]; 50 mg/day (n = 12),4 (33.3) patients (%)
same,"Hypoglycaemia, Relative, number of events",[4]; 50 mg/day (n = 12),11 events
same,"Hypoglycaemia, Serious",[4]; 50 mg/day (n = 12),0 patients (%)
same,"Hypoglycaemia, Severe",[4]; 50 mg/day (n = 12),0 patients (%)
same,TEAE Beta 2 microglobulin increased,[4]; 50 mg/day (n = 12),0 patients (%)
same,TEAE Blood bilirubin increased,[4]; 50 mg/day (n = 12),0 patients (%)
same,TEAE Blood ketone body increased,[4]; 50 mg/day (n = 12),1 (8.3) patients (%)
same,TEAE Constipation,[4]; 50 mg/day (n = 12),1 (8.3) patients (%)
same,TEAE Decreased appetite,[4]; 50 mg/day (n = 12),1 (8.3) patients (%)
same,TEAE Gastroenteritis,[4]; 50 mg/day (n = 12),0 patients (%)
same,TEAE Headache,[4]; 50 mg/day (n = 12),0 patients (%)
same,TEAE Hemorrhoidal hemorrhage,[4]; 50 mg/day (n = 12),0 patients (%)
same,TEAE Hyperglycaemia,[4]; 50 mg/day (n = 12),1 (8.3) patients (%)
same,TEAE Hypoglycaemia,[4]; 50 mg/day (n = 12),12 (100.0) patients (%)
same,"TEAE Hypoglycaemia, number of events",[4]; 50 mg/day (n = 12),144 events
same,TEAE Nasopharyngitis,[4]; 50 mg/day (n = 12),1 (8.3) patients (%)
same,TEAE Overall,[4]; 50 mg/day (n = 12),12 (100.0) patients (%)
same,TEAE Papule,[4]; 50 mg/day (n = 12),1 (8.3) patients (%)
same,TEAE Pollakiuria,[4]; 50 mg/day (n = 12),1 (8.3) patients (%)
same,TEAE Pyrexia,[4]; 50 mg/day (n = 12),1 (8.3) patients (%)
same,TEAE Upper respiratory tract infection,[4]; 50 mg/day (n = 12),0 patients (%)
same,TEAE Urine ketone body present,[4]; 50 mg/day (n = 12),1 (8.3) patients (%)
same,TEAE Vomiting,[4]; 50 mg/day (n = 12),1 (8.3) patients (%)
same,"Hypoglycaemia, Asymptomatic",[4]; 100 mg/day (n = 10),9 (90.0) patients (%)
same,"Hypoglycaemia, Asymptomatic, number of events",[4]; 100 mg/day (n = 10),60 events
same,"Hypoglycaemia, Documented symptomatic",[4]; 100 mg/day (n = 10),7 (70.0) patients (%)
same,"Hypoglycaemia, Documented symptomatic, number of events",[4]; 100 mg/day (n = 10),25 events
same,"Hypoglycaemia, Drug‐related",[4]; 100 mg/day (n = 10),9 (90.0) patients (%)
same,"Hypoglycaemia, Drug‐related, number of events",[4]; 100 mg/day (n = 10),77 events
same,"Hypoglycaemia, Major",[4]; 100 mg/day (n = 10),0 patients (%)
same,"Hypoglycaemia, Mild, number of events",[4]; 100 mg/day (n = 10),85 events
same,"Hypoglycaemia, Moderate",[4]; 100 mg/day (n = 10),0 patients (%)
same,"Hypoglycaemia, Probable symptomatic",[4]; 100 mg/day (n = 10),0 patients (%)
same,"Hypoglycaemia, Relative",[4]; 100 mg/day (n = 10),0 patients (%)
same,"Hypoglycaemia, Serious",[4]; 100 mg/day (n = 10),0 patients (%)
same,"Hypoglycaemia, Severe",[4]; 100 mg/day (n = 10),0 patients (%)
same,TEAE Beta 2 microglobulin increased,[4]; 100 mg/day (n = 10),0 patients (%)
same,TEAE Blood bilirubin increased,[4]; 100 mg/day (n = 10),0 patients (%)
same,TEAE Blood ketone body increased,[4]; 100 mg/day (n = 10),2 (20.0) patients (%)
same,TEAE Constipation,[4]; 100 mg/day (n = 10),0 patients (%)
same,TEAE Decreased appetite,[4]; 100 mg/day (n = 10),0 patients (%)
same,TEAE Gastroenteritis,[4]; 100 mg/day (n = 10),0 patients (%)
same,TEAE Headache,[4]; 100 mg/day (n = 10),0 patients (%)
same,TEAE Hemorrhoidal hemorrhage,[4]; 100 mg/day (n = 10),0 patients (%)
same,TEAE Hyperglycaemia,[4]; 100 mg/day (n = 10),0 patients (%)
same,TEAE Hypoglycaemia,[4]; 100 mg/day (n = 10),9 (90.0) patients (%)
same,"TEAE Hypoglycaemia, number of events",[4]; 100 mg/day (n = 10),85 events
same,TEAE Nasopharyngitis,[4]; 100 mg/day (n = 10),0 patients (%)
same,TEAE Overall,[4]; 100 mg/day (n = 10),9 (90.0) patients (%)
same,TEAE Papule,[4]; 100 mg/day (n = 10),0 patients (%)
same,TEAE Pollakiuria,[4]; 100 mg/day (n = 10),0 patients (%)
same,TEAE Pyrexia,[4]; 100 mg/day (n = 10),0 patients (%)
same,TEAE Upper respiratory tract infection,[4]; 100 mg/day (n = 10),1 (10.0) patients (%)
same,TEAE Urine ketone body present,[4]; 100 mg/day (n = 10),1 (10.0) patients (%)
same,TEAE Vomiting,[4]; 100 mg/day (n = 10),0 patients (%)
same,"Deaths, serious TEAEs, TEAEs leading to discontinuation","[4]; 25, 50, 100 mg/day for 14 days","no deaths, other serious TEAEs, or TEAEs leading to discontinuation"
same,Ketoacidosis,"[4]; 25, 50, 100 mg/day for 14 days",no ketoacidosis was observed
same,"Glycoalbumin, AMD (95% CI)",[5]; 25 mg/day,"−2.17% and −2.17 (−3.84, −0.51) %"
same,"Body weight, mean change from baseline",[5]; 25 mg/day,-0.83 ± 0.48 kg
same,"Glycoalbumin, mean change from baseline",[5]; 25 mg/day,−2.67 ± 2.30%
same,"Glycoalbumin, AMD (95% CI)",[5]; 50 mg/day,"−2.03% and −2.03 (−3.58, −0.48) %"
same,"Body weight, mean change from baseline",[5]; 50 mg/day,-1.18 ± 1.06 kg
same,"Glycoalbumin, mean change from baseline",[5]; 50 mg/day,−2.53 ± 1.52%
same,"Body weight, mean change from baseline",[5]; 100 mg/day,-0.94 ± 0.89 kg
same,"Glycoalbumin, mean change from baseline",[5]; 100 mg/day,−2.95 ± 2.24%
